Article PMC10870114 (Clinical Cancer Research, 2023)

Experiments:
[1] = test system: patients with locally advanced rectal cancer; assay: Late toxicities and deaths after the on-treatment period; type: in vivo, human
[2] = test system: locally advanced rectal cancer; assay: Tumor response; type: in vivo, human
[3] = test system: locally advanced rectal cancer; assay: Neoadjuvant rectal; type: in vivo, human; details: for NAR score, median: patients who underwent surgery
In short: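 Patients without clinical complete response were to have surgery 9.5±2 weeks after CRT completion. On the resected tissue, tumour regression was graded by the modified Ryan scheme, from 0 (complete response) to 3 (poor or no response). The NAR score was calculated only for operated patients, with lower scores denoting better prognosis.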

[4] = test system: patients with advanced solid tumors; details: cited from earlier work
[5] = test system: patients with locally advanced head and neck cancer; details: NCT02516813; cited from earlier work
[6] = Overall, peposertib 50-250 mg + RT + capecitabine, n = 19
[7] = peposertib 50 mg + RT + capecitabine, n = 1
[8] = peposertib 100 mg + RT + capecitabine, n = 6
[9] = peposertib 150 mg + RT + capecitabine, n = 6
[10] = peposertib 250 mg + RT + capecitabine, n = 6

Question: For COc1ccc([C@@H](O)c2cc(-c3ncnc4cc(N5CCOCC5)ccc34)c(F)cc2Cl)nn1 [Peposertib], which “Dose dependence of late toxicities” value ([1]; across the peposertib dose range) is on record?
Answer: The value was “no discernible indication of a dose-dependent effect”.

Question: What about the “Late toxicities: anemia” value ([1]; all cohorts) of the same molecule?
Answer: The value was 3 n.

Question: And the “Patients with late toxicities” value ([1]; all cohorts, 18 patients, data cutoff March 22, 2022)?
Answer: Its value is 94.7%.

Question: What about the “Grade ≥3 late toxicities” value ([1]; all cohorts, at data cutoff) of the same molecule?
Answer: Its value is 11 patients.

Question: What about the “Late toxicities: proctitis” value ([1]; all cohorts, n = 3) of the same molecule?
Answer: Its value is 15.8%.

Question: What about the “Late toxicities: gastrointestinal disorders” value ([1]; all cohorts, n = 12) of the same molecule?
Answer: The value was 63.2%.

Question: What about the “Patients who died during the study” value ([1]; all considered unrelated to study treatment, not treatment-emergent) of the same molecule?
Answer: The value was “Three”.

Question: What about the cCR rate ([2]; 8 weeks after CRT completion, all cohorts, n = 3 of 19) of the same molecule?
Answer: The cCR rate was 15.8%.

Question: And the “Clinical complete response: Responders” value [2, 6]?
Answer: The value was 3 (15.8) n (%).

Question: And the “Clinical response: Complete response” value [2, 6]?
Answer: The value was 3 (15.8) n (%).

Question: What about the “Clinical response: Incomplete response” value [2, 6] of the same molecule?
Answer: Its value is 4 (21.1) n (%).

Question: What about the “Clinical response: Near-complete response” value [2, 6] of the same molecule?
Answer: The value was 8 (42.1) n (%).

Question: And the “Clinical response: Progressive disease” value [2, 6]?
Answer: The value was 0 (0) n (%).

Question: And the “Composite endpoint cCR/pCR: Responders” value [2, 6]?
Answer: Its value is 1 (5.3) n (%).

Question: What about the “Pathologic complete response: Responders” value [2, 6] of the same molecule?
Answer: The value was 0 (0) n (%).

Question: What about the “Composite endpoint cCR/pCR rate” value ([2]; all cohorts, one of 19 patients (100-mg cohort)) of the same molecule?
Answer: Its value is 5.3%.

Question: What about the “Patients achieving pCR” value ([2]; of the nine patients who opted for surgery) of the same molecule?
Answer: The value was “none”.

Question: What about the “Clinical complete response: Responders” value [2, 7] of the same molecule?
Answer: The value was 0 (0) n (%).

Question: What about the “Clinical response: Complete response” value [2, 7] of the same molecule?
Answer: Its value is 0 (0) n (%).

Question: And the “Clinical response: Incomplete response” value [2, 7]?
Answer: Its value is 0 (0) n (%).

Question: What about the “Clinical response: Near-complete response” value [2, 7] of the same molecule?
Answer: The value was 1 (100) n (%).

Question: And the “Clinical response: Progressive disease” value [2, 7]?
Answer: The value was 0 (0) n (%).

Question: What about the “Composite endpoint cCR/pCR: Responders” value [2, 7] of the same molecule?
Answer: Its value is 0 (0) n (%).

Question: What about the “Pathologic complete response: Responders” value [2, 7] of the same molecule?
Answer: Its value is 0 (0) n (%).

Question: What about the “Clinical complete response: Responders” value [2, 8] of the same molecule?
Answer: Its value is 1 (16.7) n (%).

Question: And the “Clinical response: Complete response” value [2, 8]?
Answer: The value was 1 (16.7) n (%).

Question: What about the “Clinical response: Incomplete response” value [2, 8] of the same molecule?
Answer: The value was 1 (16.7) n (%).

Question: What about the “Clinical response: Near-complete response” value [2, 8] of the same molecule?
Answer: Its value is 2 (33.3) n (%).

Question: And the “Clinical response: Progressive disease” value [2, 8]?
Answer: The value was 0 (0) n (%).

Question: What about the “Composite endpoint cCR/pCR: Responders” value [2, 8] of the same molecule?
Answer: The value was 1 (16.7) n (%).

Question: And the “Pathologic complete response: Responders” value [2, 8]?
Answer: Its value is 0 (0) n (%).

Question: What about the “Clinical complete response: Responders” value [2, 9] of the same molecule?
Answer: The value was 1 (16.7) n (%).

Question: What about the “Clinical response: Complete response” value [2, 9] of the same molecule?
Answer: The value was 1 (16.7) n (%).

Question: What about the “Clinical response: Incomplete response” value [2, 9] of the same molecule?
Answer: The value was 2 (33.3) n (%).

Question: What about the “Clinical response: Near-complete response” value [2, 9] of the same molecule?
Answer: The value was 2 (33.3) n (%).

Question: And the “Clinical response: Progressive disease” value [2, 9]?
Answer: The value was 0 (0) n (%).

Question: What about the “Composite endpoint cCR/pCR: Responders” value [2, 9] of the same molecule?
Answer: Its value is 0 (0) n (%).

Question: And the “Pathologic complete response: Responders” value [2, 9]?
Answer: The value was 0 (0) n (%).

Question: And the “Clinical complete response: Responders” value [2, 10]?
Answer: Its value is 1 (16.7) n (%).

Question: And the “Clinical response: Complete response” value [2, 10]?
Answer: Its value is 1 (16.7) n (%).

Question: And the “Clinical response: Incomplete response” value [2, 10]?
Answer: The value was 1 (16.7) n (%).

Question: And the “Clinical response: Near-complete response” value [2, 10]?
Answer: The value was 3 (50.0) n (%).

Question: What about the “Clinical response: Progressive disease” value [2, 10] of the same molecule?
Answer: The value was 0 (0) n (%).

Question: And the “Composite endpoint cCR/pCR: Responders” value [2, 10]?
Answer: The value was 0 (0) n (%).

Question: What about the “Pathologic complete response: Responders” value [2, 10] of the same molecule?
Answer: The value was 0 (0) n (%).

Question: And the “NAR score, median” value ([3]; 100-mg dose cohort)?
Answer: Its value is 9.4.

Question: And the “NAR score, median” value ([3]; 150-mg dose cohort)?
Answer: The value was 13.8.

Question: And the “NAR score, median” value ([3]; 250-mg dose cohort)?
Answer: Its value is 15.0.

Question: And the “Patients with a Ryan score of 1” value ([3]; one each in the 100-mg and 150-mg cohorts)?
Answer: The value was “two patients”.

Question: What about the “Toxicity of peposertib monotherapy” value [4] of the same molecule?
Answer: Its value is “no significant toxicity”.

Question: And the “Dose recommended for further evaluation” value ([4]; monotherapy)?
Answer: The value was 400 mg twice daily.

Question: What about the “Safety of combination with RT and full doses of cisplatin” value [5] of the same molecule?
Answer: The value was “could not be safely combined”.
